{"source": "ChEMBL document CHEMBL4400576", "about": "“Identification of Pyrazolo[1,5-a]pyridine-3-carboxamide Diaryl Derivatives as Drug Resistant Antituberculosis Agents” (ACS Med Chem Lett, 2019)", "key": {"[1]": {"system": "Mycobacterium tuberculosis", "test": "Antibacterial activity against Mycobacterium tuberculosis H37Rv after 7 days by microplate alamar blue assay", "assay_type": "functional", "conditions": "168 h", "summary_of_the_method": "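MIC against H37Rv by MABA. Primary screen run at 0.02 to 5 μg/mL. Compounds retested at 0.002 to 0.5 μg/mL.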"}, "[2]": {"system": "Vero", "test": "Cytotoxicity against African green monkey Vero cells measured after 72 hrs by CellTiter 96 aqueous non-radioactive cell proliferation assay", "assay_type": "cell-based", "conditions": "Chlorocebus sabaeus", "summary_of_the_method": "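Vero cells were exposed to compound, and cytotoxicity was reported as IC50 in µg/mL.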"}, "[3]": {"test": "Selectivity index, ratio of IC50 for African green monkey Vero cells to MIC>=90 for Mycobacterium tuberculosis H37Rv", "assay_type": "toxicity", "conditions": "read-out: Selectivity Index", "summary_of_the_method": "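SI is Vero cell IC50 divided by MABA MIC against H37Rv, with MIC tested at 0.002 to 0.5 μg/mL.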"}, "[4]": {"test": "MRT (0 to infinity) in Sprague-Dawley rat at 2.5 mg/kg, iv by LC-MS/MS analysis", "assay_type": "ADME, organism-based", "conditions": "in vivo", "summary_of_the_method": "(§1)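 Rats received a single dose of compound, either intravenously at 2.5 mg/kg or orally at 10 mg/kg, in separate arms. Plasma parameters were AUC0-∞ (h*µg/L), Cmax (µg/L), Tmax, T1/2 and MRT (h). Oral bioavailability F (%) was derived from the oral and intravenous arms.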"}, "[5]": {"test": "AUC (0 to infinity) in Sprague-Dawley rat at 2.5 mg/kg, iv by LC-MS/MS analysis", "assay_type": "ADME, organism-based", "parameters": "dose 2.5 mg/kg, route intravenous, time infinity", "conditions": "in vivo", "summary_of_the_method": "as §1"}, "[6]": {"test": "MRT (0 to infinity) in Sprague-Dawley rat at 10 mg/kg, po by LC-MS/MS analysis", "assay_type": "ADME, organism-based", "conditions": "in vivo", "summary_of_the_method": "as §1"}, "[7]": {"test": "Half life in Sprague-Dawley rat at 10 mg/kg, po by LC-MS/MS analysis", "assay_type": "ADME, organism-based", "conditions": "in vivo", "summary_of_the_method": "as §1"}, "[8]": {"test": "Half life in Sprague-Dawley rat at 2.5 mg/kg, iv by LC-MS/MS analysis", "assay_type": "ADME, organism-based", "conditions": "in vivo", "summary_of_the_method": "as §1"}, "[9]": {"test": "Oral bioavailability in Sprague-Dawley rat at 10 mg/kg by LC-MS/MS analysis", "assay_type": "ADME, organism-based", "conditions": "in vivo", "summary_of_the_method": "as §1"}, "[10]": {"test": "Cmax in Sprague-Dawley rat at 2.5 mg/kg, iv by LC-MS/MS analysis", "assay_type": "ADME, organism-based", "parameters": "dose 2.5 mg/kg, route intravenous", "conditions": "in vivo", "summary_of_the_method": "as §1"}, "[11]": {"test": "Tmax in Sprague-Dawley rat at 10 mg/kg, po by LC-MS/MS analysis", "assay_type": "ADME, organism-based", "conditions": "in vivo", "summary_of_the_method": "as §1"}, "[12]": {"test": "Cmax in Sprague-Dawley rat at 10 mg/kg, po by LC-MS/MS analysis", "assay_type": "ADME, organism-based", "parameters": "dose 10 mg/kg, route oral", "conditions": "in vivo", "summary_of_the_method": "as §1"}, "[13]": {"test": "AUC (0 to infinity) in Sprague-Dawley rat at 10 mg/kg, po by LC-MS/MS analysis", "assay_type": "ADME, organism-based", "parameters": "dose 10 mg/kg, route oral, time infinity", "conditions": "in vivo", "summary_of_the_method": "as §1"}, "[14]": {"test": "Tmax in Sprague-Dawley rat at 2.5 mg/kg, iv by LC-MS/MS analysis", "assay_type": "ADME, organism-based", "conditions": "in vivo", "summary_of_the_method": "as §1"}}, "data": [{"smiles": "COc1ccn2nc(C)c(C(=O)NCc3nnc(-c4ccc(OC(F)(F)F)cc4)o3)c2c1", "values": [{"measurement": "MIC90", "setting": "[1]", "value": "> 5", "unit": "µg/mL"}]}, {"smiles": "COc1ccn2nc(C)c(C(=O)NCc3ccc(-c4ccc(OC(F)(F)F)cc4)c(OC)c3)c2c1", "values": [{"measurement": "IC50", "setting": "[2]", "value": 11.8, "unit": "µg/mL"}, {"measurement": "selectivity ratio", "setting": "[3]", "value": 1680}]}, {"smiles": "COc1ccn2nc(C)c(C(=O)NCc3ncc(-c4ccc(OC(F)(F)F)cc4)[nH]3)c2c1", "values": [{"measurement": "MIC90", "setting": "[1]", "value": "> 5", "unit": "µg/mL"}]}, {"smiles": "COc1ccn2nc(C)c(C(=O)NCc3ccc(-c4ccc(OC(F)(F)F)cc4)cc3C)c2c1", "values": [{"measurement": "MIC90", "setting": "[1]", "value": 0.57, "unit": "µg/mL"}]}, {"smiles": "COc1ccn2nc(C)c(C(=O)NCc3ccc(-c4ccc(OC(F)(F)F)cc4)cc3F)c2c1", "values": [{"measurement": "IC50", "setting": "[2]", "value": "> 50", "unit": "µg/mL"}, {"measurement": "selectivity ratio", "setting": "[3]", "value": "> 7140"}]}, {"smiles": "COc1ccn2nc(C)c(C(=O)NCc3ccc(-c4ccc(OC(F)(F)F)cc4)c(C(F)(F)F)c3)c2c1", "values": [{"measurement": "IC50", "setting": "[2]", "value": 11.6, "unit": "µg/mL"}, {"measurement": "selectivity ratio", "setting": "[3]", "value": 402}]}, {"smiles": "COc1ccn2nc(C)c(C(=O)NCc3ccc(-c4ccc(OC(F)(F)F)cc4)cc3OC)c2c1", "values": [{"measurement": "MIC90", "setting": "[1]", "value": 0.28, "unit": "µg/mL"}]}, {"smiles": "COc1ccn2nc(C)c(C(=O)NCc3ccc(-c4ccc(OC(F)(F)F)cc4)s3)c2c1", "values": [{"measurement": "IC50", "setting": "[2]", "value": "> 50", "unit": "µg/mL"}, {"measurement": "selectivity ratio", "setting": "[3]", "value": "> 25000"}]}, {"smiles": "COc1ccn2nc(C)c(C(=O)NCc3ccc(-c4ccc(OC(F)(F)F)cc4)nc3)c2c1", "values": [{"measurement": "IC50", "setting": "[2]", "value": 28.4, "unit": "µg/mL"}, {"measurement": "selectivity ratio", "setting": "[3]", "value": 535}]}, {"smiles": "COc1ccn2nc(C)c(C(=O)NCc3ncc(-c4ccc(OC(F)(F)F)cc4)o3)c2c1", "values": [{"measurement": "MIC90", "setting": "[1]", "value": 1.96, "unit": "µg/mL"}]}, {"smiles": "COc1ccn2nc(C)c(C(=O)NCc3cn(-c4ccc(OC(F)(F)F)cc4)nn3)c2c1", "values": [{"measurement": "MIC90", "setting": "[1]", "value": "> 5", "unit": "µg/mL"}]}, {"smiles": "COc1ccn2nc(C)c(C(=O)NCc3cnc(-c4ccc(OC(F)(F)F)cc4)s3)c2c1", "values": [{"measurement": "MIC90", "setting": "[1]", "value": 0.53, "unit": "µg/mL"}]}, {"smiles": "COc1ccn2nc(C)c(C(=O)NCc3ccc(-c4ccc(OC(F)(F)F)cc4)cc3C(F)(F)F)c2c1", "values": [{"measurement": "MIC90", "setting": "[1]", "value": "> 5", "unit": "µg/mL"}]}, {"smiles": "COc1ccn2nc(C)c(C(=O)NCc3ccc(-c4ccc(OC(F)(F)F)cc4)cn3)c2c1", "values": [{"measurement": "MRT inf", "setting": "[4]", "value": 4.02, "unit": "h"}, {"measurement": "AUC(0-inf)", "setting": "[5]", "value": 9000, "unit": "ng·h/mL"}, {"measurement": "MRT inf", "setting": "[6]", "value": 8.21, "unit": "h"}, {"measurement": "half-life", "setting": "[7]", "value": 5.1, "unit": "h"}, {"measurement": "half-life", "setting": "[8]", "value": 3.49, "unit": "h"}, {"measurement": "bioavailability", "setting": "[9]", "value": 41, "unit": "%"}, {"measurement": "Cmax", "setting": "[10]", "value": 4150, "unit": "ng/mL"}, {"measurement": "IC50", "setting": "[2]", "value": "> 50", "unit": "µg/mL"}, {"measurement": "Tmax", "setting": "[11]", "value": 4.67, "unit": "h"}, {"measurement": "Cmax", "setting": "[12]", "value": 1430, "unit": "ng/mL"}, {"measurement": "AUC(0-inf)", "setting": "[13]", "value": 15600, "unit": "ng·h/mL"}, {"measurement": "selectivity ratio", "setting": "[3]", "value": "> 25000"}, {"measurement": "Tmax", "setting": "[14]", "value": 4.8, "unit": "min"}]}, {"smiles": "COc1ccn2nc(C)c(C(=O)NCc3ccc(-c4ccc(OC(F)(F)F)cc4)c(F)c3)c2c1", "values": [{"measurement": "IC50", "setting": "[2]", "value": "> 50", "unit": "µg/mL"}, {"measurement": "selectivity ratio", "setting": "[3]", "value": "> 25000"}]}, {"smiles": "COc1ccn2nc(C)c(C(=O)NCc3ccc(-c4ccc(OC(F)(F)F)cc4)c(C)c3)c2c1", "values": [{"measurement": "IC50", "setting": "[2]", "value": 3.15, "unit": "µg/mL"}, {"measurement": "selectivity ratio", "setting": "[3]", "value": 242}]}, {"smiles": "COc1nc2ccc(Br)cc2cc1[C@@H](c1ccccc1)[C@@](O)(CCN(C)C)c1cccc2ccccc12", "note": "[BEDAQUILINE]", "values": [{"measurement": "MIC90", "setting": "[1]", "value": "0.02 to 0.03", "unit": "µg/mL"}, {"measurement": "IC50", "setting": "[2]", "value": "> 10", "unit": "µg/mL"}, {"measurement": "selectivity ratio", "setting": "[3]", "value": "> 500"}]}, {"smiles": "NNC(=O)c1ccncc1", "note": "[ISONIAZID]", "values": [{"measurement": "MIC90", "setting": "[1]", "value": "0.239 to 0.48", "unit": "µg/mL"}]}, {"smiles": "CC(=O)NC[C@H]1CN(c2ccc(N3CCOCC3)c(F)c2)C(=O)O1", "note": "[LINEZOLID]", "values": [{"measurement": "MIC90", "setting": "[1]", "value": "1.25 to 3.27", "unit": "µg/mL"}]}, {"smiles": "CO[C@H]1/C=C/O[C@@]2(C)Oc3c(C)c(O)c4c(O)c(c(/C=N/N5CCN(C)CC5)c(O)c4c3C2=O)NC(=O)/C(C)=C\\C=C\\[C@H](C)[C@H](O)[C@@H](C)[C@@H](O)[C@@H](C)[C@H](OC(C)=O)[C@@H]1C", "note": "[RIFAMPIN]", "values": [{"measurement": "IC50", "setting": "[2]", "value": "> 100", "unit": "µg/mL"}, {"measurement": "selectivity ratio", "setting": "[3]", "value": "> 12500"}]}]}
